ChEMBL document CHEMBL1126990, “Design and synthesis of 18F-labeled neurotoxic analogs of MPTP” (J Med Chem, 1993)

Columns and labels:
Mus musculus [1] = organism: Mus musculus; test: Biodistribution of [18F]-radiolabeled compound in the mouse kidney after 60 minutes (average uptake in (%injected dose)/(% body weight); assay type: ADME, organism-based; conditions: in vivo, 1 h
Outline: (§1)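 Adult male C57 Black mice (about 20 g), anesthetized with 1 mg sodium pentobarbital ip, given 0.1 mL (~0.05 mCi) tracer via tail vein. Killed by cervical dislocation at set times (5–90 min). Organs sampled, counted, weighed. Injected dose measured against weighed standards, minus residual tail activity. %id/g multiplied by body weight gives normalized uptake. Mean ± SD, N = 3 (N = 2 at 5 min).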

Mus musculus [2] = organism: Mus musculus; test: Biodistribution of [18F]-radiolabeled compound in the mouse lung after 15 minutes (average uptake in (%injected dose)/(% body weight); assay type: ADME, organism-based; conditions: in vivo, 0.25 h; outline: as §1
Mus musculus [3] = organism: Mus musculus; test: Biodistribution of [18F]-radiolabeled compound in the mouse kidney after 30 minutes (average uptake in (%injected dose)/(% body weight); assay type: ADME, organism-based; conditions: in vivo, 0.5 h; outline: as §1
Mus musculus [4] = organism: Mus musculus; test: Biodistribution of [18F]-radiolabeled compound in the mouse muscle after 5 minutes (average uptake in (%injected dose)/(% body weight); assay type: ADME, organism-based, Muscle tissue; conditions: in vivo; outline: as §1
Mus musculus [5] = organism: Mus musculus; test: Biodistribution of [18F]-radiolabeled compound in the mouse lung after 90 minutes (average uptake in (%injected dose)/(% body weight); assay type: ADME, organism-based; conditions: in vivo, 1.5 h; outline: as §1
Mus musculus [6] = organism: Mus musculus; test: Biodistribution of [18F]-radiolabeled compound in the mouse bone after 15 minutes (average uptake in (%injected dose)/(% body weight); assay type: ADME, organism-based, Bone element; conditions: in vivo, 0.25 h; outline: as §1
Mus musculus [7] = organism: Mus musculus; test: Biodistribution of [18F]-radiolabeled compound in the mouse heart after 30 minutes (average uptake in (%injected dose)/(% body weight); assay type: ADME, organism-based; conditions: in vivo, 0.5 h; outline: as §1
Mus musculus [8] = organism: Mus musculus; test: Biodistribution of [18F]-radiolabeled compound in the mouse lung after 5 minutes (average uptake in (%injected dose)/(% body weight); assay type: ADME, organism-based; conditions: in vivo; outline: as §1
Mus musculus [9] = organism: Mus musculus; test: Biodistribution of [18F]-radiolabeled compound in the mouse intestine after 60 minutes (average uptake in (%injected dose)/(% body weight); assay type: ADME, organism-based; conditions: in vivo, 1 h; outline: as §1
Mus musculus [10] = organism: Mus musculus; test: Biodistribution of [18F]-radiolabeled compound in the mouse muscle after 90 minutes (average uptake in (%injected dose)/(% body weight); assay type: ADME, organism-based, Muscle tissue; conditions: in vivo, 1.5 h; outline: as §1
Mus musculus [11] = organism: Mus musculus; test: Biodistribution of [18F]-radiolabeled compound in the mouse intestine after 15 minutes (average uptake in (%injected dose)/(% body weight); assay type: ADME, organism-based; conditions: in vivo, 0.25 h; outline: as §1
Mus musculus [12] = organism: Mus musculus; test: Biodistribution of [18F]-radiolabeled compound in the mouse spleen after 30 minutes (average uptake in (%injected dose)/(% body weight); assay type: ADME, organism-based; conditions: in vivo, 0.5 h; outline: as §1
Mus musculus [13] = organism: Mus musculus; test: Biodistribution of [18F]-radiolabeled compound in the mouse kidney after 5 minutes (average uptake in (%injected dose)/(% body weight); assay type: ADME, organism-based; conditions: in vivo; outline: as §1
Mus musculus [14] = organism: Mus musculus; test: Biodistribution of [18F]-radiolabeled compound in the mouse liver after 5 minutes (average uptake in (%injected dose)/(% body weight); assay type: ADME, organism-based; conditions: in vivo; outline: as §1
Mus musculus [15] = organism: Mus musculus; test: Biodistribution of [18F]-radiolabeled compound in the mouse spleen after 60 minutes (average uptake in (%injected dose)/(% body weight); assay type: ADME, organism-based; conditions: in vivo, 1 h; outline: as §1
Mus musculus [16] = organism: Mus musculus; test: Biodistribution of [18F]-radiolabeled compound in the mouse kidney after 90 minutes (average uptake in (%injected dose)/(% body weight); assay type: ADME, organism-based; conditions: in vivo, 1.5 h; outline: as §1
Mus musculus [17] = organism: Mus musculus; test: Biodistribution of [18F]-radiolabeled compound in the mouse blood after 15 minutes (average uptake in (%injected dose)/(% body weight); assay type: ADME, organism-based; conditions: in vivo, 0.25 h; outline: as §1
Mus musculus [18] = organism: Mus musculus; test: Biodistribution of [18F]-radiolabeled compound in the mouse blood after 30 minutes (average uptake in (%injected dose)/(% body weight); assay type: ADME, organism-based; conditions: in vivo, 0.5 h; outline: as §1
Mus musculus [19] = organism: Mus musculus; test: Biodistribution of [18F]-radiolabeled compound in the mouse lung after 30 minutes (average uptake in (%injected dose)/(% body weight); assay type: ADME, organism-based; conditions: in vivo, 0.5 h; outline: as §1
Rattus norvegicus = organism: Rattus norvegicus; test: Maximal rate (Vmax) for oxidation by rat liver MAO (results are means of number of separate experiments, n=4) (*p<0.01); assay type: ADME
Outline: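 Rat liver MAO (crude P2 mitochondrial fraction from adult male Wistar rats, in pH 7.4 phosphate buffer) incubated with substrate at 30 μM to 5 mM; colorimetric detection of H2O2 formed. Blanks contained 0.1 mM pargyline. Vmax and Km from linear regression of Lineweaver-Burk plots; means ± SE of n separate experiments; ANOVA with post-hoc Scheffe test.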

Mus musculus [20] = organism: Mus musculus; test: Biodistribution of [18F]-radiolabeled compound in the mouse blood after 60 minutes (average uptake in (%injected dose)/(% body weight); assay type: ADME, organism-based; conditions: in vivo, 1 h; outline: as §1
Mus musculus [21] = organism: Mus musculus; test: Biodistribution of [18F]-radiolabeled compound in the mouse brain after 60 minutes (average uptake in (%injected dose)/(% body weight); assay type: ADME, organism-based; conditions: in vivo, 1 h; outline: as §1
Mus musculus [22] = organism: Mus musculus; test: Biodistribution of [18F]-radiolabeled compound in the mouse intestine after 30 min (average uptake in (%injected dose)/(% body weight); assay type: ADME, organism-based; conditions: in vivo, 0.5 h; outline: as §1
Mus musculus [23] = organism: Mus musculus; test: Biodistribution of [18F]-radiolabeled compound in the mouse bone after 5 minutes (average uptake in (%injected dose)/(% body weight); assay type: ADME, organism-based, Bone element; conditions: in vivo; outline: as §1
Mus musculus [24] = organism: Mus musculus; test: Biodistribution of [18F]-radiolabeled compound in the mouse heart after 60 minutes (average uptake in (%injected dose)/(% body weight); assay type: ADME, organism-based; conditions: in vivo, 1 h; outline: as §1
Mus musculus [25] = organism: Mus musculus; test: Biodistribution of [18F]-radiolabeled compound in the mouse bone after 90 minutes (average uptake in (%injected dose)/(% body weight); assay type: ADME, organism-based, Bone element; conditions: in vivo, 1.5 h; outline: as §1

CN1CC=C(c2ccccc2CF)CC1
Time (Mus musculus [1]): 0.94 min | Time (Mus musculus [2]): 3.83 min | Time (Mus musculus [3]): 1.36 min | Time (Mus musculus [4]): 0.61 min | Time (Mus musculus [5]): 1.46 min | Time (Mus musculus [6]): 1.58 min | Time (Mus musculus [7]): 2.03 min | Time (Mus musculus [8]): 6.33 min | Time (Mus musculus [9]): 0.88 min | Time (Mus musculus [10]): 0.24 min | Time (Mus musculus [11]): 1.99 min | Time (Mus musculus [12]): 1.04 min | Time (Mus musculus [13]): 4.04 min | Time (Mus musculus [14]): 2.3 min | Time (Mus musculus [15]): 0.93 min | Time (Mus musculus [16]): 0.72 min | Time (Mus musculus [17]): 0.66 min | Time (Mus musculus [18]): 0.4 min | Time (Mus musculus [19]): 2.54 min | Vmax (Rattus norvegicus): 609 nM hr-1 (mg of protein)-1 | Time (Mus musculus [20]): 0.31 min | Time (Mus musculus [21]): 0.65 min | Time (Mus musculus [22]): 1.06 min | Time (Mus musculus [23]): 0.87 min | Time (Mus musculus [24]): 1.88 min | Time (Mus musculus [25]): 3.32 min
